Laboratory results published in ChEMBL document CHEMBL1134250, “Inhibition of neuronal nitric oxide synthase by 7-methoxyindazole and related substituted indazoles” (Bioorg Med Chem Lett, 2001).

Experiments:
Nitric oxide synthase 1 [1] = molecular target: T1, Nitric oxide synthase 1 (Rattus norvegicus, UniProt P29476); assay: In vitro inhibitory concentration against rat cerebellar neuronal nitric oxide synthase; no effect
How it was run: (§1)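 Rat cerebellum homogenate nNOS. L-[3H]arginine to L-[3H]citrulline conversion with 1 mM CaCl2, 200 μM β-NADPH, 0.88 μM L-arginine and 0.12 µM L-[3H]arginine, 15 min at 37 °C. Vehicle ethanol or DMSO 0.4–0.8%. IC50 from inhibition curves at 0.1, 1, 10 and 100 µM. Mean ± SEM, 1–6 experiments.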

[2] = molecular target: Nitric oxide synthase 1 (Rattus norvegicus) (UniProt P29476); assay: In vitro percent inhibition of rat cerebellar neuronal nitric oxide synthase at a concentration of 100 uM
Sequence of Nitric oxide synthase 1 (Rattus norvegicus) (P29476 whole entry): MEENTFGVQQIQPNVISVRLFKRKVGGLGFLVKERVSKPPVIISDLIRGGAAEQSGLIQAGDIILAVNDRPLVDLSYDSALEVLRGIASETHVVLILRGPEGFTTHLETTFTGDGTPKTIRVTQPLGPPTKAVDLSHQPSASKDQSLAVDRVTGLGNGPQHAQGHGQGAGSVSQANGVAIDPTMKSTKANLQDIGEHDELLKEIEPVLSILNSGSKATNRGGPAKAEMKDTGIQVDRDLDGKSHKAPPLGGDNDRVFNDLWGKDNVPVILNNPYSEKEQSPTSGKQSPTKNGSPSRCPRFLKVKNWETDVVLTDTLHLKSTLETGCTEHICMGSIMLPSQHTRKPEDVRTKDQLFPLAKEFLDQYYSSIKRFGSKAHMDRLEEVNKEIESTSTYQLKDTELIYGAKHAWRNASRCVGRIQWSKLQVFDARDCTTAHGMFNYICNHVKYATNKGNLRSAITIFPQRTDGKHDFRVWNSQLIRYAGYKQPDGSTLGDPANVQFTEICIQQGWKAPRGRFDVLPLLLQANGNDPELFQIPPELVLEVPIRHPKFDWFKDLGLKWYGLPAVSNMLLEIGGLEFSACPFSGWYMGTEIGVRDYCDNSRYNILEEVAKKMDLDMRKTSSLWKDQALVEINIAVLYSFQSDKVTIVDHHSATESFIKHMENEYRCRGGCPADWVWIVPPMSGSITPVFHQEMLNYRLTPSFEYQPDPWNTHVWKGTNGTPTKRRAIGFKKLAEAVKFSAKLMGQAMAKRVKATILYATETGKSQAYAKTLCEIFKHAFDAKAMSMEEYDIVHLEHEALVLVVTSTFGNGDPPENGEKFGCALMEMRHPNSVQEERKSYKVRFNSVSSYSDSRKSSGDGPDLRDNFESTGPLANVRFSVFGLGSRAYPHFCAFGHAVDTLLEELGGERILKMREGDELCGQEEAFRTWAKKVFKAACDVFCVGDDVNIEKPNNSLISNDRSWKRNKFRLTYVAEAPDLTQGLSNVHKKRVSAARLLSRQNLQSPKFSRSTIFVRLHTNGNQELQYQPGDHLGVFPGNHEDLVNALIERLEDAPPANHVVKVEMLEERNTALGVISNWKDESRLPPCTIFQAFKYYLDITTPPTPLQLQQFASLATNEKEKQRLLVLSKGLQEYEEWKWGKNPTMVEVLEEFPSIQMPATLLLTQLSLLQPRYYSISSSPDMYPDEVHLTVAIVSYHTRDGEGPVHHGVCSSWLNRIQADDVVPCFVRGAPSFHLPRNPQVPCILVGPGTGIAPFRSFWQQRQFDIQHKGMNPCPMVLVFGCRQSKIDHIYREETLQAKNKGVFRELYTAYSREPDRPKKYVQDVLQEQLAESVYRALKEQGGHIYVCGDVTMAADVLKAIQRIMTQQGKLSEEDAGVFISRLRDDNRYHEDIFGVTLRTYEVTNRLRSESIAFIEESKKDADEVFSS
How it was run: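 Rat cerebellar homogenate nNOS, assayed as L-[3H]arginine to L-[3H]citrulline conversion (1 mM CaCl2, 200 μM β-NADPH, 0.88 μM L-arginine, 0.12 µM L-[3H]arginine, 15 min, 37 °C). Compound at 100 µM in ethanol or DMSO vehicle. Result given as % inhibition.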

Nitric oxide synthase 1 [3] = molecular target: T1, Nitric oxide synthase 1; assay: In vitro inhibitory concentration against rat cerebellar neuronal nitric oxide synthase
Mus musculus [4] = assay: Antinociceptive activity in Writhing test in mice(ip) at a dose of 10 mg/kg (p<0.05); assay type: functional
Mus musculus [5] = assay: Antinociceptive activity in Writhing test in mice(ip) at a dose of 25 mg/kg (p<0.05); assay type: functional
Mus musculus [6] = assay: Antinociceptive activity in Writhing test in mice(ip) at a dose of 50 mg/kg (p<0.001); assay type: functional
Mus musculus [7] = assay: Effect of l-Arginine on Antinociceptive activity in mice(ip) at a dose of 50 mg/kg (p<0.05); assay type: functional
Mus musculus [8] = assay: Antinociceptive activity in Writhing test in mice(ip) at a dose of 15 mg/kg (p<0.001)
[9] = molecular target: Nitric oxide synthase 1 (Rattus norvegicus) (UniProt P29476); assay: Ex vivo inhibition of rat cerebellar neuronal nitric oxide synthase after intraperitoneal administration in rats.; assay type: functional, organism-based; details: concentration not given here
How it was run: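 Rats, n=6, received 50 mg/kg ip in arachis oil. Cerebellum removed 30 min later. nNOS activity measured ex vivo as L-[3H]arginine to L-[3H]citrulline conversion. Expressed as % inhibition.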

Nitric oxide synthase 1 [10] = molecular target: T1, Nitric oxide synthase 1; assay: In vitro inhibitory concentration against rat cerebellar neuronal nitric oxide synthase; No effect; how it was run: as §1

T1 sequence (P29476 whole entry): as above

With `COc1cccc2c(I)[nH]nc12` the IC50 (Nitric oxide synthase 1 [1]) was “Not Active” and the inhibition [2] was 0%.

In the case of `COc1cccc2[nH]ncc12`, the IC50 (Nitric oxide synthase 1 [3]) is reported as > 100 µM and the inhibition [2] is reported as 30%.

For `COc1ccc2[nH]ncc2c1`, the IC50 (Nitric oxide synthase 1 [3]) was > 100 µM and the inhibition [2] was 25%.

`Fc1ccc2[nH]ncc2c1` was tested, and the IC50 (Nitric oxide synthase 1 [3]) was > 100 µM.

Compound `COc1cccc2c[nH]nc12` has a No. of writhes (Mus musculus [4]) of 15.4, a No. of writhes (Mus musculus [5]) of 12.2 and a No. of writhes (Mus musculus [6]) of 4.7. The No. of writhes (Mus musculus [7]) was 10.6, the IC50 (Nitric oxide synthase 1 [3]) was 6.3 µM and the inhibition [2] was 80%.

With `Cc1ccc2cn[nH]c2c1` the IC50 (Nitric oxide synthase 1 [3]) was > 100 µM.

`Oc1cccc2cn[nH]c12` was tested, and the IC50 (Nitric oxide synthase 1 [3]) was > 100 µM and the inhibition [2] was 7%.

Compound `CC(=O)Oc1ccccc1C(=O)O` [ASPIRIN] has a No. of writhes (Mus musculus [8]) of 3.5.

With `Clc1ccc2cn[nH]c2c1` the IC50 (Nitric oxide synthase 1 [3]) was 28 µM.

`Brc1ccc2[nH]ncc2c1` was tested, and the IC50 (Nitric oxide synthase 1 [3]) was 75 µM.

With `FC(F)(F)c1ccccc1-n1ccnc1` the IC50 (Nitric oxide synthase 1 [3]) was 30 µM and the inhibition [9] was 45%.

For `COc1ccc2c[nH]nc2c1`, the IC50 (Nitric oxide synthase 1 [10]) was “Not Active” and the inhibition [2] was 0%.

`c1ccc(COc2cccc3c[nH]nc23)cc1` was tested, and the IC50 (Nitric oxide synthase 1 [1]) was “Not Active” and the inhibition [2] was 0%.

`O=[N+]([O-])c1cccc2cn[nH]c12` [7-NITROINDAZOLE] gave a No. of writhes (Mus musculus [6]) of 6.2 and an inhibition [9] of 92%.

Compound `CCOc1cccc2c[nH]nc12` has an IC50 (Nitric oxide synthase 1 [3]) of 100 µM and an inhibition [2] of 50%.
